Screening results: PubChem, several laboratories
MLLE-PAM2 inh – blocks PAM2 peptide binding to the PABP1 MLLE domain; P11940; GST-MLLE / FITC-PAM2 fluorescence polarization; inhibition, % at 20 µM; 0.36% of 360,000 active; in the data active = inhibition above about 35%, passing the limit was not always enough;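 note: plate controls were DMSO wells with GST-MLLE for no effect and wells lacking GST-MLLE protein for full effect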
eIF4E-4G inh – eIF4E/eIF4G interaction inhibition in translation initiation; inhibition, % at 21.7 µM; 0.37% of 220,000 active; TR-FRET eIF4E-eIF4GI(517-606) binding, 2 h;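 active = inhibition above about 30%, limit read from the data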;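 note: 0% = full FRET control wells and 100% = background wells lacking eIF4GI fragment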
eIF4H inh – inhibitors of RNA binding by human eIF4H | eIF4H fluorescence polarization binding assay | inhibition, % at 35 µM | 0.94% of 290,000 active;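 note: calls also rest on retests at 20 µM and on dose response follow-up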
PABP FP inh – PABP-poly(A) binding inhibition. calls only at 35 µM. 1% of 290,000 active. PABP-poly(A) RNA binding, fluorescence polarization;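 note: calls also rest on retests at 20 µM and on dose response follow-up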
UBC9 SUMO inh – inhibitors of human SUMOylation (UBC9). HTRF SUMOylation assay, SAE1/SAE2 + UBC9, in vitro. P63279. 0.36% of 290,000 active. AID 2006. inhibition, % at 35 µM; in the data active = inhibition above about 50%, passing the limit was not always enough; inconclusive = no clear call, values can overlap the other calls
Target sequence (P63279 whole entry, looked up): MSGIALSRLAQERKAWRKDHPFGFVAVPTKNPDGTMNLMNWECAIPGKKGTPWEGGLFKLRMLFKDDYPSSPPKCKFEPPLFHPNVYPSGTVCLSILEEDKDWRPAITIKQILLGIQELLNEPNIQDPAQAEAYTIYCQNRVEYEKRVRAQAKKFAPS
HCV core dimer – HCV core protein dimerization inhibition | TR-FRET GST/Flag-core106 dimerization, 1536-well | inhibition, % at 5 µM | 0.33% of 300,000 active;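 active = inhibition above the mean of all tested compounds plus 3 SD, set per screening campaign, cut at about 45% in these data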
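Assay system – GST-tagged and Flag-tagged HCV core protein residues 1-106 · Quantity – core106 proteins, GST 13.5 nM and Flag 17 nM · Benchmarks – unlabelled core106 and no-GST-core106 wells · Read-out basis – percent inhibition of core106 dimerization signal · Detection – time-resolved FRET, ex 340 nm, em 617 and 671 nm · Schedule – 4 h at 22.5 °C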
* = called active by the depositor; i = inactive; u = inconclusive; x = no result shown; + = active, no number; [ ] = remark or other dose. Shown are actives, neighbours in structure and some others; about 1.8% of the full set was active somewhere. Unless noted, the rule behind the calls is not given here.

SMILES	MLLE-PAM2 inh	eIF4E-4G inh	eIF4H inh	PABP FP inh	UBC9 SUMO inh	HCV core dimer
CCN(C[C@H]1N[C@@](C)(C(=O)OC)[C@H]2C(=O)N(Cc3ccccc3)C(=O)[C@@H]12)S(=O)(=O)c1ccc(OC)cc1	-4	x	x	x	x	x
O=C(COc1ccc2oc(-c3ccco3)cc(=O)c2c1)N1CCCCC1	-13	9	19	i	52*	2
O=[N+]([O-])c1cccc(C=Nc2cc3c(cc2Br)OCCO3)c1	1	2	-2	i	-11	-9
Cc1ccc(-n2cccc2/C=C2\C(=N)N3N=C(c4ccco4)SC3=NC2=O)cc1	-27	56*	81	i	64*	21
COc1ccc(C(C[N+](=O)[O-])c2c(C)[nH]n(-c3ccccc3)c2=O)cc1 (stereo not drawn)	23	x	7	i	87*	3
CC(=O)C1=C(C)NC(SCC(=O)Nc2nc3ccccc3s2)=C(C#N)C1c1ccc(Cl)cc1 (stereo not drawn)	24	0	-8	i	-14	12
O=C(Nc1cccn(Cc2c(F)cccc2Cl)c1=O)NC1CCCCC1	9	2	6	i	37	7
COC/C=C/C1=CC2=CC(=O)C(C)(O)C(=O)C2=CO1 (stereo not drawn)	x	x	x	x	x	58*
Cc1ccc(S(=O)(=O)CCC(O)c2ccc(Cl)cc2)cc1 (stereo not drawn)	3	x	0	i	5	-11
CC(=O)Nc1ccc(Cc2nc3c([nH]2)c(=O)n(C)c(=O)n3C)cc1	x	-7	3	i	14	-5
COc1ccccc1/C=C(/CC(=O)NCc1ccccc1)c1nc2ccccc2s1	8	-2	-2	i	0	49*
CS(=O)(=O)c1ccc(S(=O)(=O)N2CCC(CO)(CCCc3ccccc3)CC2)cc1	-9	x	-4	i	-1	7
COC(=O)c1c(C)[nH]c(O)c1C=Nc1ccc(C(C)C)cc1	-78	-10	85*	+	0	-18
CC12CCC(=O)N1C(C(=O)NCc1ccccc1Cl)CS2 (stereo not drawn)	9	x	x	x	x	-8
O=C(O)c1cc(O)c2c(c1)[C@H]([C@H]1c3cc(C(=O)O)cc(O)c3C(=O)c3c(O[C@@H]4O[C@H](CO)[C@@H](O)[C@H](O)[C@H]4O)cccc31)c1cccc(OC3O[C@H](CO)[C@@H](O)[C@H](O)[C@H]3O)c1C2=O (stereo partly drawn)	52*	x	x	x	x	38
CCn1c(NN)nc2sc3c(c2c1=O)CCC3	-52	9	52*	+	18	55*
COc1ccc(C2CC=C(C(C)=O)CN2S(=O)(=O)c2ccccc2)cc1 (stereo not drawn)	6	x	x	x	x	x
CCOC(=O)N1CCN(c2nc3ccccc3nc2C(C#N)C(=O)NCCc2ccccc2)CC1 (stereo not drawn)	-6	2	46	+	-7	8
CCc1noc(C)c1C(=O)Nc1nc(-c2ccc(OC)cc2OC)cs1	9	x	x	x	x	-2
O=C(c1ccco1)N1CCN(Cc2nnc(-c3cccc(Br)c3)o2)CC1	9	x	18	i	-3	-9
OCc1ccnc2oc3ccccc3c12	4	x	x	x	x	-1
O=C(OCCN1C(=O)c2cccc3c(N4CCOCC4)ccc(c23)C1=O)c1cc(Cl)cc(Cl)c1	x	33*[fluorescence artefact?]	u	i	-2	x
Cn1c(=O)[nH]c2cc(Cl)cnc21	47*	-2	u	u	29	-4
CCN(CC)c1nc2ccccc2nc1C(C#N)C(=O)NCCc1ccccc1 (stereo not drawn)	48	-3	29*	i	8	-5
O=C(Nc1ccccc1)C1Cc2ccccc2CN1C(=O)c1ccco1 (stereo not drawn)	-2	1	23	i	24	59*
SMILES	MLLE-PAM2 inh	eIF4E-4G inh	eIF4H inh	PABP FP inh	UBC9 SUMO inh	HCV core dimer
CCCC(=O)NC(=S)Nc1cccc(Cl)c1N1CCCC1	45*	-4	1	i	6	-5
CN(CC(=O)Nc1ccc(Cl)c(C(F)(F)F)c1)C(=O)c1cc(=O)c2ccccc2o1	2	x	x	x	x	x
COc1ccc(CNC(=O)COC(=O)c2ccc(OCc3c(C)noc3C)cc2)cc1OC	-30	5	90*	i	0	-3
Brc1ccc(C2Nc3cccc4cccc(c34)N2)cc1	-5	x	x	x	x	x
CC(C)[C@@H]1C=C(C(=O)O)O[C@H](OCCCCO)C1	3	97*	-3	i	12	-8
Cc1ccccc1N=Cc1c(O)n(-c2nccs2)c(=O)c2ccccc12	3	-6	-5	i	10	17
O=[N+]([O-])c1ccc(N/N=C/C=C/c2ccco2)cc1	-140	x	x	x	x	-1
O=C(Nc1ccccc1Cl)c1ccc2ccccc2c1	-6	x	-3	i	2	7
O=C(NC(=S)NC(CO)Cc1ccccc1)c1ccc(F)cc1 (stereo not drawn)	33*	x	2	i	4	5
CC(=O)c1c(C)nc(-c2ccc(Cl)cc2)nc1N=CN(C)C	-8	60*	14	i	20	4
O=Nc1c(O)[nH]c2ccc(Cl)c(Cl)c12	-18	x	x	x	x	x
COc1ccc(NC2=NCCC(=O)N2Cc2cccs2)cc1	-1	-2	-3	i	-5	-10
C=CCn1c(N2CCOCC2)nc2c1c(=O)[nH]c(=O)n2C	10	-1	-9	i	13	1
O=C(NC(Cc1ccccc1)C(=O)O)/C(=C\c1ccco1)NC(=O)c1ccc(Br)cc1 (stereo not drawn)	7	2	32	i	-6	2
On1c2c(c3c4nonc4ccc31)CCCC2	x	6	77*	+	14	-6
Cc1ccc(C(=O)NNC(=O)c2ccc3ccccc3c2O)cc1	5	x	6	i	-12	-19
Cc1cccc(S(=O)(=O)c2c(N)n(/N=C/c3ccco3)c3nc4ccccc4nc23)c1	-20	-2	20	i	25	20
CCCCn1c(NC(=O)c2ccccc2Cl)c(C#N)c2nc3ccccc3nc21	-16	9	-3	i	x	22
CCCCN1CCc2[nH]c(=S)[nH]c(=O)c2C1	49*	4	-5	i	-2	-3
CN(C)C=Nc1ccc(Cl)c(Cl)c1	-5	6	6	i	43	2
O=c1/c(=C/c2ccco2)sc2n1CN(c1cccc(Br)c1)CN=2	-83	-16	51*	+	-13	11
Cc1ccc2nc(N3CCN(S(=O)(=O)c4ccc5c(c4)OCCO5)CC3)c(C#N)cc2c1	-5	-73	-2	i	-13	59*
Cc1ccc(NC(=O)c2cc(C)n(-c3ccccc3)c2C)cc1	0	-2	-5	i	4	8
Cc1cccn2c(=O)c3cc(S(=O)(=O)c4ccccc4)c(=N)n(Cc4ccco4)c3nc12	9	15	86	i	59	26
CCCSc1nc(C)cc(C)c1S(C)(=O)=O	-4	2	4.7*	+	12	-2
